Hits are enriched below; roughly 1.9% of the tested compounds scored in any of these assays.
EBI2 block = EBI2 (human) antagonism | P32249 | EBI2 beta-arrestin recruitment, luminescence, 7a,25-OHC stimulated | 360,000 tested, 0.81% active | inhibition, % at 5 µM | AID 651636; in the data active = inhibition above about 38%;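 also: enzyme fragment complementation signal reports receptor beta-arrestin coupling in cells; 0% = agonist plus DMSO wells and 100% = wells without agonist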
Target sequence (P32249 whole entry, looked up, the tested form may be a part): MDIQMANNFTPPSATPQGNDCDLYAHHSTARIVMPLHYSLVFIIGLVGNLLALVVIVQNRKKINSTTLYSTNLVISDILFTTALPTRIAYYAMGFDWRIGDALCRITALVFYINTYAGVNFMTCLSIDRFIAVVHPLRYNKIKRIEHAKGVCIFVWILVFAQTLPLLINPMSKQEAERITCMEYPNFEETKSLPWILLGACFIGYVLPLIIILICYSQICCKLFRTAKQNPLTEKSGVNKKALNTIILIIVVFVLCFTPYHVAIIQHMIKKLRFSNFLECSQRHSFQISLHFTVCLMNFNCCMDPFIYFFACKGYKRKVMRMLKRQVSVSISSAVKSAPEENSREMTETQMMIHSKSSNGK
CXCR6 block = CXCR6 (human) receptor inhibition; CHO-K1 PathHunter CXCR6 beta-arrestin, luminescence; 360,000 tested, 0.36% active; inhibition, % at 20 µM; O00574; in the data active = inhibition above about 34%, passing the limit was not always enough;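 also: antagonist mode with CXCL16 agonist at 10 nM final; 0% = 10 nM CXCL16 with DMSO and 100% = unstimulated wells without agonist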
H9c2 TAG inh = reduces triacylglycerol accumulation in H9c2 cells. Nile Red lipid (TAG) fluorescence; cells loaded with 200 µM oleic acid. 230,000 tested, 0.66% active. inhibition, % at 12.5 µM;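 active = pattern-corrected inhibition of lipid staining of at least 50% with the nuclear-stain viability signal not falling by more than 50%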;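 also: 0% = DMSO wells and 100% = triacsin C control wells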
CCR6 antagonist = CCR6 (human) receptor antagonism | inhibition, % at 20 µM | 340,000 tested, 0.49% active | P51684 | CHO-K1 CCR6 PathHunter beta-arrestin, luminescence, CCL20-stimulated;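 active = compounds whose inhibition of the agonist-driven luminescence signal at 20 µM reaches about 50%, limit read from the data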;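 also: cells stimulated with CCL20 at 14 nM final; plate controls were DMSO with CCL20 for no effect and DMSO without agonist for full effect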
APJ antagonist = antagonists of human APJ apelin receptor; P35414; CHO-K1 APJ beta-arrestin complementation, luminescence; inhibition, % at 20 µM; 330,000 tested, 0.32% active; AID 2521;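 active = inhibition above about 40% at 20 µM, limit read from the data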;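 also: cells challenged with 10 nM apelin-13 agonist together with compound; plate controls were apelin-13 plus DMSO wells for no effect and DMSO wells lacking apelin-13 for full effect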
APJ ag = APJ receptor agonism; P35414; CHO-K1 APJ PathHunter beta-arrestin, luminescence; 0% DMSO wells, 100% apelin; activation, % at 20 µM; 330,000 tested, 0.11% active;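 active = activation more than six SD over the plate average, tested at 20 µM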;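 also: 0% = DMSO alone and 100% = apelin-13 at 10 nM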
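Test system: CHO-K1 APJ beta-arrestin complementation cell line. Amount: cell density 1000 per well. Controls: DMSO negative, 10 nM Apelin-13 positive. Signal: luminescent beta-gal fragment complementation, chemiluminescent substrate. Read-out basis: agonist-driven arrestin binding to APJ. Timing: compound stimulation 90 min at 25 °C, detection 60 min.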
TAG conf = confirmation of triacylglycerol accumulation inhibitors | shares compounds with H9c2 TAG inh | H9c2 lipid accumulation, Nile Red fluorescence; cells loaded with 200 µM oleic acid | inhibition, % at 12.5 µM | 990 tested, 71% active | AID 651629;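 active = mean inhibition across replicates of 40% or more; inactive = mean inhibition below 40%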;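 also: plate controls were DMSO only wells for no effect and Triacsin C treated wells for full effect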
* = called active by the depositor.

COc1ccc(C(C(=O)NC(C)(C)C)N(Cc2cccs2)C(=O)CCC(=O)Nc2cc(C)on2)cc1 (centres undefined) was read as EBI2 block 6.9, CXCR6 block -7.9, H9c2 TAG inh 69.6*, CCR6 antagonist -7.0, APJ antagonist 5.4, APJ ag 1.4 and TAG conf 49.0*.
FC(F)C(F)(F)Oc1cccc(Nc2nccn3c(-c4ccc5ccccc5c4)cnc23)c1 was read as EBI2 block 24.4, CXCR6 block 0.6 and H9c2 TAG inh 25.9.
Screening CCCn1cnc2c(sc3nc4c(cc32)CSC(C)(C)C4)c1=O returned EBI2 block 3.9, CXCR6 block -5.3, CCR6 antagonist -6.1, APJ antagonist -0.7 and APJ ag 1.9.
`C/C(=N\NC(=O)C1COc2ccccc2O1)c1ccc(C)o1` (centres undefined) gave EBI2 block 0.7, CXCR6 block 14.6, H9c2 TAG inh 20.2, CCR6 antagonist 18.9, APJ antagonist -1.1 and APJ ag -6.6.
Screening CC(C)(C)OC(=O)[C@H](Cc1ccccc1)NC(=O)c1ncn2c1c(=O)[nH]c1ccc(Br)cc12 returned EBI2 block 8.5, CXCR6 block 16.2, H9c2 TAG inh 64.8* and TAG conf 77.0*.
CCOC(=O)N1CCN(C2CCCN(C(=O)c3cccc(Cl)c3)C2)CC1 (centres undefined) was read as EBI2 block -14.1, CXCR6 block 3.3, H9c2 TAG inh 4.9, CCR6 antagonist 9.1, APJ antagonist 7.8 and APJ ag -1.1.
CCC1(O)CC2CN(CCc3c([nH]c4ccccc34)C(C(=O)OC)(c3cc4c(cc3OC)N(C=O)C3C(O)(C(=O)OC)C(OC(C)=O)C5(CC)C=CCN6CCC43C65)C2)C1 (centres undefined) was read as EBI2 block -2.1, CXCR6 block -10.9, H9c2 TAG inh 51.6*, CCR6 antagonist -4.9 and TAG conf 56.9*.
For CCOC(=O)c1c(C)[nH]c(C)c1C(=O)COC(=O)CCc1ccccc1 the results were EBI2 block 18.0, CXCR6 block -2.0, H9c2 TAG inh 3.5, CCR6 antagonist 2.0, APJ antagonist 9.7 and APJ ag -1.1.
Screening COc1ccc(C(=O)Nc2ccc(-c3nnn(CC(=O)NCc4ccco4)n3)cc2)cc1 returned EBI2 block 5.5, CXCR6 block 4.7, H9c2 TAG inh 52.8*, CCR6 antagonist 5.5, APJ antagonist 3.2, APJ ag -0.3 and TAG conf 16.5.
CCC(C)(C)NC(=O)C(c1ccc(OC)cc1)N(CC1CCCO1)C(=O)CCC(=O)Nc1cc(C)on1 (centres undefined) was read as EBI2 block 2.1, CXCR6 block 6.4, H9c2 TAG inh 57.0*, CCR6 antagonist 7.6, APJ antagonist 19.1, APJ ag -0.1 and TAG conf 40.8*.
For O=S(=O)(c1ccc(NC(=S)N/N=C/c2ccc(O)c(O)c2)cc1)N1CCOCC1 the results were EBI2 block 3.9, CXCR6 block -4.9, H9c2 TAG inh 7.4, CCR6 antagonist 12.9, APJ antagonist -9.0 and APJ ag -5.6.
`CC(=O)c1c(C)[nH]c(C(=O)OCC(=O)c2ccc(C)s2)c1C` gave EBI2 block -0.3, CXCR6 block -4.4, H9c2 TAG inh -94.7, CCR6 antagonist 2.4, APJ antagonist 4.5 and APJ ag -1.3.
`CCCCNC(=S)N/N=C1\C(=O)c2cccc3cccc1c23` gave EBI2 block 5.0, CXCR6 block 12.1, CCR6 antagonist 12.3, APJ antagonist 15.2 and APJ ag -6.2.
For NC(=O)c1cccc(-c2ccnc3c2CC(C(=O)NCc2ccccc2)O3)c1 (centres undefined) the results were EBI2 block -10.6, CXCR6 block -1.7, H9c2 TAG inh 50.2* and TAG conf 53.5*.
For CC(C)NC(=O)N(C)C[C@H]1Oc2cc(C#Cc3ccc(F)cc3)ccc2S(=O)(=O)N([C@H](C)CO)C[C@H]1C the results were EBI2 block 13.8, CXCR6 block 9.6, H9c2 TAG inh 55.9* and TAG conf 62.8*.
CCOC(=O)c1ccc(-c2c(-c3ccccc3OC)sc3ccc(OC)cc23)cc1F was read as EBI2 block -4.4, CXCR6 block 1.7, CCR6 antagonist 33.4, APJ antagonist 7.2 and APJ ag -4.8.
For C[C@@H]1CN([C@@H](C)CO)C(=O)CCCn2nncc2CO[C@H]1CN(C)S(=O)(=O)c1ccccc1F the results were EBI2 block -2.4, CXCR6 block -1.0 and H9c2 TAG inh -5.5.
`Cc1cc(C(=O)CSc2nnc(NCc3ccccc3)s2)c(C)n1C` gave EBI2 block -7.1, CXCR6 block -1.4, H9c2 TAG inh 51.3*, CCR6 antagonist 1.9, APJ antagonist -3.3, APJ ag 0.6 and TAG conf 27.1.
CC1(C(=O)Nc2ccc(Cl)c(Cl)c2)CCN1C(=O)CC(c1ccccc1)c1ccccc1 (centres undefined) was read as EBI2 block 7.7, CXCR6 block 2.2 and H9c2 TAG inh 2.5.
`N#C/C(=C\Nc1ccc2cn[nH]c2c1)c1nc(-c2ccc(Cl)cc2)cs1` gave EBI2 block -11.7, CXCR6 block -3.0, H9c2 TAG inh 77.6*, CCR6 antagonist -6.0, APJ antagonist -31.0, APJ ag 0.7 and TAG conf 83.3*.
For CC(C)(C)c1cc(NCc2ccccn2)n2ncc(-c3ccc(Cl)cc3)c2n1 the results were EBI2 block 16.5, CXCR6 block -9.1, H9c2 TAG inh 52.0*, CCR6 antagonist -2.0, APJ antagonist -19.6, APJ ag -2.3 and TAG conf 43.7*.
`CSc1ccc2c(c1)N(CCC1CCCCN1C)c1ccccc1S2` (centres undefined) gave EBI2 block -7.8, CXCR6 block -5.4, H9c2 TAG inh 85.1*, CCR6 antagonist 31.3, APJ antagonist 22.2, APJ ag -5.5 and TAG conf 59.4*.
For O=C(COc1ccc(Cl)cc1Cl)NN=C1c2ccccc2-c2ccccc21 the results were EBI2 block 8.1, CXCR6 block -7.3, H9c2 TAG inh 50.7*, CCR6 antagonist -2.4, APJ antagonist 2.2, APJ ag -2.0 and TAG conf 20.8.
Screening O=C(Cc1ccccc1)OCC(=O)c1cccc([N+](=O)[O-])c1 returned EBI2 block 9.5, CXCR6 block 24.7, H9c2 TAG inh 24.4, CCR6 antagonist 33.7, APJ antagonist -7.0 and APJ ag -8.2.
Screening O=C(CCc1ccccc1F)N1CCN(c2ccc(C(F)(F)F)cn2)CC1 returned EBI2 block 2.4, CXCR6 block -1.1, CCR6 antagonist -1.7, APJ antagonist 8.7 and APJ ag -1.0.

Screening data (PubChem)
